{"source": "ChEMBL document CHEMBL4513216", "about": "“Probing the Open Global Health Chemical Diversity Library for Multistage-Active Starting Points for Next-Generation Antimalarials” (ACS Infect Dis, 2020)", "data": [{"test": "Toxicity liver stage against HepG2, at 10uM", "assay_type": "cell-based", "set-up": "test concentration 10 uM, cell line HepG2-A16-CD81EGFP", "details": "human, HepG2-A16-CD81EGFP cells; read-out: INHIBITION", "procedure,_shortened": "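Uninfected HepG2-A16-CD81EGFP cells, 3 × 10^3 per well, 1536-well, plated on prespotted compound at 10 μM final, parasite-free screening media added to match infected plates; puromycin 10 μM positive, DMSO 0.5% negative; run in parallel with 48 h PbLuc assay at 37 °C, 5% CO2; viability by CellTiter-Glo luminescence, normalized to controls.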", "units": {"cytotoxicity at 10 µM": "%"}, "values": [{"molecule": "COCCN1C[C@H]2CN(Cc3cccc(OC)c3)CCN2C1=O", "cytotoxicity at 10 µM": 7.91}, {"molecule": "O=C(O)CCn1ccc2cc(Br)ccc21", "cytotoxicity at 10 µM": 10.7}, {"molecule": "COc1cc(C2SC(C)=Nc3c2c(=O)[nH]n3C2CCCC2)ccc1O", "note": "(stereo unspecified)", "cytotoxicity at 10 µM": 3.54}, {"molecule": "O=C(CC1CCCC1)Nc1ccc(-n2cc(Br)cn2)nc1", "cytotoxicity at 10 µM": -51.2}, {"molecule": "Cc1cc(C)nc(N2CCC(C(=O)Nc3n[nH]c(C(C)C)n3)CC2)n1", "cytotoxicity at 10 µM": 4.07}, {"molecule": "COC(CNC(=O)C1CCCC1)c1ccc(C)s1", "note": "(stereo unspecified)", "cytotoxicity at 10 µM": 4.45}, {"molecule": "COc1ccc(C(=O)N2CCCC3(CCCC(=O)N3C)C2)cc1", "note": "(stereo unspecified)", "cytotoxicity at 10 µM": -10.1}, {"molecule": "c1ccc(COCC2CNCc3nccn3C2)nc1", "note": "(stereo unspecified)", "cytotoxicity at 10 µM": 14.4}, {"molecule": "CS(=O)(=O)N1Cc2nc(C(=O)NCc3ccccc3)oc2C1", "cytotoxicity at 10 µM": -3.46}, {"molecule": "CCN(CC)c1ccc2ccc(C(=O)NC3CC3)cn12", "cytotoxicity at 10 µM": -2.6}, {"molecule": "O=C([C@H]1C[C@H]2[C@H](CCN2Cc2cccs2)O1)N1CCOCC1", "cytotoxicity at 10 µM": 0.582}, {"molecule": "c1cc(-c2ccc3c(c2)CCC32CCN(c3nncs3)CC2)co1", "cytotoxicity at 10 µM": -2.07}, {"molecule": "Cc1noc([C@@H]2CC[C@@H]3[C@@H](CCN3S(=O)(=O)c3ccccc3)O2)n1", "cytotoxicity at 10 µM": 2.43}, {"molecule": "CN(C)C(=O)c1c[nH]nc1C1CCN(S(=O)(=O)c2ccc(Cl)cc2)CC1", "cytotoxicity at 10 µM": -4.9}, {"molecule": "Oc1nc(N2CCCC2)nc2c1CCN(Cc1cccnc1)CC2", "cytotoxicity at 10 µM": -7.25}, {"molecule": "Cc1ccc(C(=O)N2CCCCC2c2[nH]ncc2S(C)(=O)=O)cn1", "note": "(stereo unspecified)", "cytotoxicity at 10 µM": -6.72}, {"molecule": "COc1ccccc1CN1CC[C@H]2[C@@H](C1)[C@H](c1ccsc1)CN2C(C)=O", "cytotoxicity at 10 µM": -12.4}, {"molecule": "CCOc1nnc(CN(CC)CC(=O)NC(C)(C)C)s1", "cytotoxicity at 10 µM": -13.7}, {"molecule": "COCCN(Cc1ccccc1)C(=O)c1csc(-c2nnc[nH]2)n1", "cytotoxicity at 10 µM": 4.9}, {"molecule": "Cn1ccnc(Nc2ccc3c(c2)CCN3C(=O)c2cccnc2)c1=O", "cytotoxicity at 10 µM": -55}, {"molecule": "FC(F)(F)CN1CCC(CNc2nc3ccccc3o2)C1", "note": "(stereo unspecified)", "cytotoxicity at 10 µM": 2.7}, {"molecule": "CC(C#N)CN(C)Cc1ccc(Cl)c2cccnc12", "note": "(stereo unspecified)", "cytotoxicity at 10 µM": -40.4}, {"molecule": "CCC(CC)c1cc(C(=O)N2CCN(C(C)C(N)=O)CC2)on1", "note": "(stereo unspecified)", "cytotoxicity at 10 µM": 5.82}, {"molecule": "COC(=O)c1ccc(NCc2csc(C)n2)cc1Cl", "cytotoxicity at 10 µM": -5.08}, {"molecule": "Cc1cc(Cl)ccc1NCC(=O)Nc1cc(C(C)(C)C)no1", "cytotoxicity at 10 µM": 0.521}, {"molecule": "COc1ccc(C2(NCc3noc(C4CC4)n3)CCOCC2)cc1", "cytotoxicity at 10 µM": -6.44}, {"molecule": "O=C(NCC1CCS(=O)(=O)C1)c1cccc(CN2CCCC2)c1", "note": "(stereo unspecified)", "cytotoxicity at 10 µM": -0.986}, {"molecule": "COc1ccc(N2CCCN(C(=O)Cc3csc(C)n3)CC2)cc1", "cytotoxicity at 10 µM": 3.91}, {"molecule": "Cc1ncc(CNC2CCc3nc(C(C)C)nn3C2)s1", "note": "(stereo unspecified)", "cytotoxicity at 10 µM": 3.97}, {"molecule": "CCn1ccnc1CN1CCN(CCc2ccncc2)CC1C", "note": "(stereo unspecified)", "cytotoxicity at 10 µM": -3.04}, {"molecule": "Cc1ccc(-c2nc(CN3CCn4c(nnc4C4CC4)C3)no2)cc1", "cytotoxicity at 10 µM": -1.99}, {"molecule": "CCOc1ccc(CN(C)C2CCN(c3cc(C)nn3C)C2=O)cc1", "note": "(stereo unspecified)", "cytotoxicity at 10 µM": 1.66}, {"molecule": "Cc1n[nH]cc1CNCC(c1cccc(F)c1)N(C)C", "note": "(stereo unspecified)", "cytotoxicity at 10 µM": -0.0972}, {"molecule": "CC(C)N(CCNC(=O)c1n[nH]c2ccccc12)C(C)C", "cytotoxicity at 10 µM": -42.8}, {"molecule": "Cc1nn(C)c(Cl)c1C1CCCN1Cc1cn2ccsc2n1", "note": "(stereo unspecified)", "cytotoxicity at 10 µM": -44.5}, {"molecule": "Cn1cc(CN2C[C@@H]3CN(C(=O)c4cccn4C)CCO[C@@H]3C2)cn1", "cytotoxicity at 10 µM": -110}, {"molecule": "CCS(=O)(=O)N1CCC2(CC1)c1ncc(-c3cccnc3)n1CCN2C", "cytotoxicity at 10 µM": -103}, {"molecule": "CNc1cc(-c2ccncc2)ncn1", "cytotoxicity at 10 µM": -13.9}, {"molecule": "COc1ccc2c(c1)[C@@H](CCNC(C)=O)CC(C)(C)O2", "cytotoxicity at 10 µM": -6.33}, {"molecule": "Cc1sc2ncc(-c3ccnc(NC4CCN(C)CC4)n3)c(=O)n2c1C", "cytotoxicity at 10 µM": -7.75}, {"molecule": "Fc1cccc(-n2nc(C3CC3)nc2CCn2cnnn2)c1", "cytotoxicity at 10 µM": -0.174}, {"molecule": "O=C(Cn1cccn1)N(CCO)CCSc1ccc(Cl)cc1", "cytotoxicity at 10 µM": 0.513}, {"molecule": "Cc1nc(N[C@H]2COC[C@@H]2N2CCCCC2)c2c(C)nn(C)c2n1", "cytotoxicity at 10 µM": -1.21}, {"molecule": "COc1nc2c(cc1C(=O)NCc1noc(Cc3cccs3)n1)CCC2", "cytotoxicity at 10 µM": -6.36}, {"molecule": "CN(Cc1cc(-c2cccnc2)no1)C(=O)c1cccn1C", "cytotoxicity at 10 µM": -1.1}, {"molecule": "Cc1ccc(C(=O)NCCC2CN(c3cnn(C)c(=O)c3)CCO2)s1", "note": "(stereo unspecified)", "cytotoxicity at 10 µM": -1.38}, {"molecule": "CCOc1ccc2nc(CN3CCOC(CN)C3)ccc2c1", "note": "(stereo unspecified)", "cytotoxicity at 10 µM": -3.54}, {"molecule": "CC(Cc1cn(CCc2nc(N)cc(O)n2)nn1)c1ccccc1", "note": "(stereo unspecified)", "cytotoxicity at 10 µM": -5.58}, {"molecule": "Cc1ccc(CN2CCN(c3cc(NCCO)ncn3)CC2CCO)o1", "note": "(stereo unspecified)", "cytotoxicity at 10 µM": 7.11}, {"molecule": "CC(C)Nc1cc(N2CCC(n3cc(C4CC4)nn3)CC2)ncn1", "cytotoxicity at 10 µM": 7.88}, {"molecule": "O=C(c1coc(CN2CCN(c3ccccc3F)CC2)n1)N1CCCC1", "cytotoxicity at 10 µM": 19.2}, {"molecule": "Cc1cc(C)n(-c2ccc(C(=O)NCc3cncn3CC(C)C)cc2)n1", "cytotoxicity at 10 µM": -4.04}, {"molecule": "NC(=O)CCC1CCCN(c2ncnc3c2Cc2ccccc2OC3)C1", "note": "(stereo unspecified)", "cytotoxicity at 10 µM": 0.721}, {"molecule": "CCn1cc(N)c(-c2nnc3n2CCC3)n1", "cytotoxicity at 10 µM": -12.1}, {"molecule": "COc1ccc(CNCc2cn(C)nc2C)cc1", "cytotoxicity at 10 µM": -1.42}, {"molecule": "Cc1nc(CN2CCCN(C(=O)c3cccnc3O)CC2)cs1", "cytotoxicity at 10 µM": -8.51}, {"molecule": "Cc1nc2n(n1)CC(NCc1nc(-c3cccnc3)no1)CC2", "note": "(stereo unspecified)", "cytotoxicity at 10 µM": -3.44}, {"molecule": "CC(NC(=O)CNCCn1cccn1)c1ccc2c(c1)OCCO2", "note": "(stereo unspecified)", "cytotoxicity at 10 µM": -13}, {"molecule": "c1nc2n(n1)CC(NCc1csc(-c3ccsc3)n1)CC2", "note": "(stereo unspecified)", "cytotoxicity at 10 µM": 3.79}, {"molecule": "COCc1nc(C(=O)NS(=O)(=O)c2cc(F)ccc2F)cs1", "cytotoxicity at 10 µM": -2.22}, {"molecule": "Cc1ccc(C(=O)N2CCN(C(=O)NC(C)Cn3ccnc3)CC2)o1", "note": "(stereo unspecified)", "cytotoxicity at 10 µM": -1.47}, {"molecule": "O=C(CSc1ccccc1Cl)NS(=O)(=O)c1ccc2c(c1)OCCO2", "cytotoxicity at 10 µM": -10.7}, {"molecule": "Cn1ncc2c(=O)[nH]c(CN3CCCC3c3cccs3)nc21", "note": "(stereo unspecified)", "cytotoxicity at 10 µM": -4.43}, {"molecule": "Cc1nccn1CC1CCCN1S(=O)(=O)Cc1ccon1", "note": "(stereo unspecified)", "cytotoxicity at 10 µM": -9.57}, {"molecule": "CN1CCN(C(=O)c2cnc3c(cnn3C3CCCC3)c2)CC1", "cytotoxicity at 10 µM": -14.6}, {"molecule": "COc1cccc(CN2C[C@@H]3CC[C@@](O)(c4ccccn4)[C@@H]3C2)c1OC", "cytotoxicity at 10 µM": -9.94}, {"molecule": "CC(N)Cc1ccccc1Sc1ccccc1", "note": "(stereo unspecified)", "cytotoxicity at 10 µM": 5.41}, {"molecule": "CNC(=O)CN1CCOCC12CCN(Cc1ccncc1)CC2", "cytotoxicity at 10 µM": 3.07}, {"molecule": "Cc1cc(C(=O)N2CCC3(CC2)COCCN(c2cccnc2)C3)[nH]n1", "cytotoxicity at 10 µM": -2.66}, {"molecule": "Cn1nc(Cn2cccc2)c2c1CN(Cc1ccoc1)C2", "cytotoxicity at 10 µM": 2.96}, {"molecule": "Cc1cccc(CN2C(=O)CCC23CCN(Cc2cccn2C)CC3)n1", "cytotoxicity at 10 µM": 5.61}, {"molecule": "Cc1cccc(CN2CCCn3c(nnc3CN3CCCC3=O)C2)n1", "cytotoxicity at 10 µM": 2.14}, {"molecule": "c1ccc(CO[C@@H]2C[C@H]3CN(c4ncccn4)CCN3C2)nc1", "cytotoxicity at 10 µM": -7.49}, {"molecule": "CCC(C)(N)c1nc(=O)c(C(C)C)c(C)[nH]1", "note": "(stereo unspecified)", "cytotoxicity at 10 µM": -6.17}, {"molecule": "c1ccc(CCN2CCn3cc(Cn4cccn4)nc3C2)cc1", "cytotoxicity at 10 µM": -1.98}, {"molecule": "Cc1cnc(N2C[C@@H]3CN(C4CCOC4)CCC[C@]3(C(=O)O)C2)nc1", "note": "(stereo partly specified)", "cytotoxicity at 10 µM": -111}, {"molecule": "COCCN1CCO[C@@H]2CN(Cc3ccc(C)s3)C[C@@H]2C1", "cytotoxicity at 10 µM": -8.81}, {"molecule": "CN(C)Cc1cncc2c1CCN(Cc1ccoc1)C2", "cytotoxicity at 10 µM": -103}, {"molecule": "CNc1ncc(-c2csc(NC(=O)C[C@H]3COCCN3)n2)cn1", "cytotoxicity at 10 µM": -11.9}, {"molecule": "NC1CCC(NC(=O)c2ccc3nc(-c4ccc(F)cc4)cn3c2)CC1", "note": "(stereo unspecified)", "cytotoxicity at 10 µM": -17.7}, {"molecule": "COC1C[C@@H]2CN(C(=O)c3[nH]nc4c3CCCC4)C[C@@H]2C1", "note": "(stereo partly specified)", "cytotoxicity at 10 µM": 0.0252}]}]}
